PMC7041979 (The Journal of Veterinary Medical Science, 2019)

Columns and labels:
[1] = format: in vitro ADME, rat; conditions: for detection of ZON metabolite in mucosal and serosal buffers: LC-MS/MS
Method in brief: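 Everted 10 cm segments from male, nonpregnant female and gestation day 18–19 pregnant Sprague-Dawley rats: three small-intestine parts plus distal colon. Krebs Ringer bicarbonate, pH 7.4, 95% O₂/5% CO₂, 37°C. Mucosal 25 ml; serosal 25 ml circulated at 5 ml/min. Test compound 10 µM mucosal; both sides sampled 0–60 min. Negative-ESI LC-MS/MS against bile-derived glucuronide standards; mean ± S.D., six experiments.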

[2] = after oral exposure, estimated; cited from earlier work
[3] = system: cell viability; conditions: 10 µM, in vitro; cited from earlier work
[4] = system: estrogenic activity; conditions: cited from earlier work
[5] = ZON 10 µM, 60 min, female colon
[6] = ZON 10 µM, 60 min, female proximal intestine
[7] = ZON 10 µM, 60 min, pregnant female proximal intestine

CC1CCCC(=O)CCCC=Cc2cc(OC3OC(C(=O)O)C(O)C(O)C3O)cc(OC3OC(C(=O)O)C(O)C(O)C3O)c2C(=O)O1 (stereo not drawn) [zearalenone diglucuronide, Zearalenone diglucuronide]
detection of ZON metabolite in mucosal and serosal buffers ([1]; ZON 10 µM, 60 min): too low to quantify

C[C@H]1CCCC(=O)CCCCCc2cc(O)cc(O)c2C(=O)O1 [ZAN, Zearalanone]
detection of ZON metabolite in mucosal and serosal buffers ([1]; ZON 10 µM, 60 min): too low to quantify

β-Zearalenol [β-ZOL]
detection of ZON metabolite in mucosal and serosal buffers ([1]; ZON 10 µM, 60 min): too low to quantify

C[C@H]1CCC[C@@H](O)CCC/C=C/c2cc(O[C@@H]3O[C@H](C(=O)O)[C@@H](O)[C@H](O)[C@H]3O)cc(O)c2C(=O)O1 [α-ZOL-GA, α-Zearalenol glucuronide]
α-ZOL-GA mucosal excretion, minimum [1, 5]: 20.09 nmol | α-ZOL-GA serosal transport, minimum [1, 6]: 2.84 nmol | α-ZOL-GA serosal transport, maximum ([1]; ZON 10 µM, 60 min, pregnant female colon): 36.15 nmol | α-ZOL-GA mucosal excretion, maximum [1, 7]: 60.02 nmol

C[C@H]1CCCC(=O)CCC/C=C/c2cc(O)cc(O)c2C(=O)O1 [ZON, Zearalenone]
ZON uptake [2]: 80–85% | effect on cell viability [3]: not to affect cell viability | rate of disappearance of ZON from the mucosal compartment ([1]; ZON 10 µM in mucosal buffer, all segments): 100 to 200 nmol/h | amount of ZON transported from the mucosal side to the serosal side ([1]; ZON 10 µM, 60 min incubation, distal colon (highest)): approximately 2 nmol | recovery at 60 min, 10 µM ([1]; both, rat, pH 7.4): > 80%

C[C@H]1CCC[C@H](O)CCC/C=C/c2cc(O[C@@H]3O[C@H](C(=O)O)[C@@H](O)[C@H](O)[C@H]3O)cc(O)c2C(=O)O1 [β-ZOL-GA, β-Zearalenol glucuronide]
detection of ZON metabolite in mucosal and serosal buffers ([1]; ZON 10 µM, 60 min): too low to quantify

Zearalenone glucuronide [ZON-GA]
ZON-GA mucosal excretion, minimum [1, 5]: 22.55 nmol | ZON-GA serosal transport, maximum [1, 5]: 49.94 nmol | ZON-GA serosal transport, minimum [1, 6]: 1.64 nmol | ZON-GA mucosal excretion, maximum [1, 7]: 85.39 nmol

C[C@H]1CCC[C@H](O)CCC/C=C/c2cc(O)cc(O)c2C(=O)O1 [α-ZOL, α-Zearalenol]
estrogenic activity relative to ZON [4]: three times more potent | α-ZOL transport to the mucosal side relative to transport to the serosal side ([1]; ZON 10 µM, 60 min): approximately 6 times | α-ZOL mucosal excretion ([1]; ZON 10 µM, 60 min, at most, over all segments): ≤ 0.3 nmol | α-ZOL transport to the serosal side, maximum ([1]; ZON 10 µM, 60 min, colon): approximately 0.05 nmol
